Results reported in ChEMBL document CHEMBL3272249, “Esters of N-tert-butylarterenol. Long-acting new bronchodilators with reduced cardiac effects” (J Med Chem, 1976).

Tests used:
Canis familiaris [1] = test: Bronchodilator activity in dog assessed as degree of inhibition of carbachol or histamine-induced bronchoconstriction at 140 mg/kg, id relative to control; format: functional; conditions: Canis lupus familiaris, route intraduodenal
Method in brief: (§1)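 Anesthetized dogs, trachea cannulated with a nonbreathing valve. Bronchoconstriction induced by iv carbachol (2–4 μg/kg) or histamine diphosphate (20–50 μg/kg) in separate animals, and airway pressure recorded by transducer. Drug stocks were made fresh in distilled water, diluted in saline and kept on ice. Read-out was percent inhibition of control constriction, averaged over at least three dogs per dose at the higher dose. Carbachol and histamine data were combined.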

Canis familiaris [2] = test: Bronchodilator activity in dog assessed as degree of inhibition of carbachol or histamine-induced bronchoconstriction at 300 to 1200 mg/kg, it relative to control; format: functional, Canis lupus familiaris; conditions: dose mg/kg 300-1200; route endotracheal; method in brief: as §1
Canis familiaris [3] = test: Bronchodilator activity in dog assessed as degree of inhibition of carbachol or histamine-induced bronchoconstriction at 140 to 280 mg/kg, iv relative to control; format: functional, Canis lupus familiaris; conditions: dose mg/kg 140-280; method in brief: as §1
Canis familiaris [4] = test: Bronchodilator activity in dog assessed as time of inhibition of carbachol or histamine-induced bronchoconstriction at 140 mg/kg, id relative to control; format: functional, Canis lupus familiaris; conditions: route intraduodenal
Method in brief: (§2)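 Dog airway model: anesthetized, cannulated via a nonbreathing valve, with airway pressure changes recorded after iv carbachol (2–4 μg/kg) or histamine diphosphate (20–50 μg/kg) challenge, each agonist in different animals. Compounds were given iv, intraduodenally or intratracheally from fresh aqueous stocks diluted in saline. Duration (h) of inhibition of induced bronchoconstriction was followed, and the two agonist datasets were pooled.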

Canis familiaris [5] = test: Bronchodilator activity in dog assessed as time of inhibition of carbachol or histamine-induced bronchoconstriction at 300 to 1200 mg/kg, it relative to control; format: functional, Canis lupus familiaris; conditions: dose mg/kg 300-1200; route endotracheal; method in brief: as §2
Canis familiaris [6] = test: Bronchodilator activity in dog assessed as time of inhibition of carbachol or histamine-induced bronchoconstriction at 140 to 280 mg/kg, iv relative to control; format: functional, Canis lupus familiaris; conditions: dose mg/kg 140-280; method in brief: as §2
Canis familiaris [7] = test: Cardiotoxicity in spontaneously respiring dog assessed as time of increase in heart rate at 100 to 200 mg/kg, iv relative to control; format: toxicity, organism-based, Canis lupus familiaris; set-up: dose 100-200 mg/kg, route intravenous; conditions: in vivo
Method in brief: (§3)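 Anesthetized, spontaneously respiring dogs. Heart rate was taken from a lead II EKG, and blood pressure from the right femoral artery by transducer. The increase in heart rate (beats/min) was scored on a graded scale with more than 4 dogs per dose, and its duration was recorded. Drugs were dissolved fresh in distilled water, diluted in physiological saline and kept on ice.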

Canis familiaris [8] = test: Bronchodilator activity in dog assessed as degree of inhibition of carbachol or histamine-induced bronchoconstriction at 100 to 200 mg/kg, iv relative to control; format: functional, Canis lupus familiaris; conditions: dose mg/kg 100-200; method in brief: as §1
Canis familiaris [9] = test: Cardiotoxicity in spontaneously respiring dog assessed as degree of increase in heart rate at 100 to 200 mg/kg, iv relative to control; format: toxicity, organism-based, Canis lupus familiaris; set-up: dose 100-200 mg/kg, route intravenous; conditions: in vivo; method in brief: as §3
Canis familiaris [10] = test: Bronchodilator activity in dog assessed as time of inhibition of carbachol or histamine-induced bronchoconstriction at 100 to 200 mg/kg, iv relative to control; format: functional, Canis lupus familiaris; conditions: dose mg/kg 100-200; method in brief: as §2
Canis familiaris [11] = test: Bronchodilator activity in dog assessed as degree of inhibition of carbachol or histamine-induced bronchoconstriction at 35 to 140 mg/kg, iv relative to control; format: functional, Canis lupus familiaris; conditions: dose mg/kg 35-140; method in brief: as §1
Canis familiaris [12] = test: Bronchodilator activity in dog assessed as degree of inhibition of carbachol or histamine-induced bronchoconstriction at 540 to 1080 mg/kg, it relative to control; format: functional, Canis lupus familiaris; conditions: dose mg/kg 540-1080; route endotracheal; method in brief: as §1
Canis familiaris [13] = test: Cardiotoxicity in spontaneously respiring dog assessed as degree of increase in heart rate at 70 to 280 mg/kg, id relative to control; format: toxicity, organism-based, Canis lupus familiaris; set-up: dose 70-280 mg/kg, route intraduodenal; conditions: in vivo, other; method in brief: as §3
Canis familiaris [14] = test: Bronchodilator activity in dog assessed as time of inhibition of carbachol or histamine-induced bronchoconstriction at 70 to 280 mg/kg, id relative to control; format: functional, Canis lupus familiaris; conditions: dose mg/kg 70-280; route intraduodenal
Method in brief: (§4)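 Anesthetized dogs with an airway cannula and a nonbreathing valve. Bronchoconstriction was induced by iv carbachol (2–4 μg/kg) or histamine diphosphate (20–50 μg/kg) and read as change in airway pressure by transducer. Each compound was tested against both agonists in different dogs, and the results were combined and averaged. Effect is % inhibition of control constriction, with at least three dogs per dose. Drugs were dissolved fresh in distilled water, diluted in saline and kept on ice.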

Canis familiaris [15] = test: Bronchodilator activity in dog assessed as degree of inhibition of carbachol or histamine-induced bronchoconstriction at 70 to 280 mg/kg, id relative to control; format: functional, Canis lupus familiaris; conditions: dose mg/kg 70-280; route intraduodenal; method in brief: as §1
Canis familiaris [16] = test: Bronchodilator activity in dog assessed as time of inhibition of carbachol or histamine-induced bronchoconstriction at 35 to 140 mg/kg, iv relative to control; format: functional, Canis lupus familiaris; conditions: dose mg/kg 35-140; method in brief: as §2
Canis familiaris [17] = test: Bronchodilator activity in dog assessed as time of inhibition of carbachol or histamine-induced bronchoconstriction at 540 to 1080 mg/kg, it relative to control; format: functional, Canis lupus familiaris; conditions: dose mg/kg 540-1080; route endotracheal; method in brief: as §4
Canis familiaris [18] = test: Cardiotoxicity in spontaneously respiring dog assessed as degree of increase in heart rate at 35 to 140 mg/kg, iv relative to control; format: toxicity, organism-based, Canis lupus familiaris; set-up: dose 35-140 mg/kg, route intravenous; conditions: in vivo; method in brief: as §3
Canis familiaris [19] = test: Cardiotoxicity in spontaneously respiring dog assessed as degree of increase in heart rate at 540 to 1080 mg/kg, intratracheal relative to control; conditions: in vivo
Canis familiaris [20] = test: Cardiotoxicity in spontaneously respiring dog assessed as time of increase in heart rate at 35 to 140 mg/kg, iv relative to control; format: toxicity, organism-based, Canis lupus familiaris; set-up: dose 35-140 mg/kg, route intravenous; conditions: in vivo; method in brief: as §3
Canis familiaris [21] = test: Cardiotoxicity in spontaneously respiring dog assessed as time of increase in heart rate at 70 to 280 mg/kg, id relative to control; format: toxicity, organism-based, Canis lupus familiaris; set-up: dose 70-280 mg/kg, route intraduodenal; conditions: in vivo, other
Method in brief: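 Anesthetized, spontaneously respiring dogs. Heart rate monitored by lead II EKG, with blood pressure taken from the right femoral artery by pressure transducer and recorded on a polygraph. Drug stocks made fresh in distilled water, diluted in physiological saline and kept on ice. Dosing was iv, id or it as listed. The duration of the heart-rate increase was recorded in h, with more than 4 dogs per dose.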

Canis familiaris [22] = test: Cardiotoxicity in spontaneously respiring dog assessed as time of increase in heart rate at 540 to 1080 mg/kg, it relative to control; conditions: in vivo
Canis familiaris [23] = test: Bronchodilator activity in dog assessed as time of inhibition of carbachol or histamine-induced bronchoconstriction at 50 to 100 mg/kg, id relative to control; format: functional, Canis lupus familiaris; conditions: dose mg/kg 50-100; route intraduodenal; method in brief: as §4
Canis familiaris [24] = test: Bronchodilator activity in dog assessed as degree of inhibition of carbachol or histamine-induced bronchoconstriction at 50 to 100 mg/kg, id relative to control; format: functional, Canis lupus familiaris; conditions: dose mg/kg 50-100; route intraduodenal; method in brief: as §1
Canis familiaris [25] = test: Bronchodilator activity in dog assessed as time of inhibition of carbachol or histamine-induced bronchoconstriction at 25 to 100 mg/kg, iv relative to control; format: functional, Canis lupus familiaris; conditions: dose mg/kg 25-100; method in brief: as §2
Canis familiaris [26] = test: Bronchodilator activity in dog assessed as degree of inhibition of carbachol or histamine-induced bronchoconstriction at 25 to 100 mg/kg, iv relative to control; format: functional, Canis lupus familiaris; conditions: dose mg/kg 25-100; method in brief: as §1
Canis familiaris [27] = test: Cardiotoxicity in spontaneously respiring dog assessed as time of increase in heart rate at 25 to 100 mg/kg, iv relative to control; format: toxicity, organism-based, Canis lupus familiaris; set-up: dose 25-100 mg/kg, route intravenous; conditions: in vivo; method in brief: as §3
Canis familiaris [28] = test: Cardiotoxicity in spontaneously respiring dog assessed as degree of increase in heart rate at 25 to 100 mg/kg, iv relative to control; format: toxicity, organism-based, Canis lupus familiaris; set-up: dose 25-100 mg/kg, route intravenous; conditions: in vivo; method in brief: as §3

Q: How did the inhibition in vivo at 140 mg/kg (Canis familiaris [1]) turn out when `CS(=O)(=O)O.Cc1cccc(C(=O)Oc2ccc([C@@H](O)CNC(C)(C)C)cc2OC(=O)c2cccc(C)c2)c1` was run?
A: 45%

Q: What about the “inhibition (INH)” value (Canis familiaris [2]) of the same molecule?
A: 45%

Q: And the “inhibition (INH)” value (Canis familiaris [3])?
A: >70%

Q: What about the Time (Canis familiaris [4]) of the same molecule?
A: 2 h

Q: What about the Time (Canis familiaris [5]) of the same molecule?
A: <4 h

Q: And the Time (Canis familiaris [6])?
A: >3 h

Q: How did the Time (Canis familiaris [7]) turn out when `CC(C)(C)NC[C@H](O)c1ccc(OC(=O)C2CCCCC2)c(OC(=O)C2CCCCC2)c1.Cl` was run?
A: < 3 h

Q: And the “inhibition (INH)” value (Canis familiaris [8])?
A: 45%

Q: What about the Activity (Canis familiaris [9]) of the same molecule?
A: 20%

Q: And the Time (Canis familiaris [10])?
A: <5 h

Q: Which results are given for `CS(=O)(=O)O.Cc1ccc(C(=O)Oc2ccc([C@@H](O)CNC(C)(C)C)cc2OC(=O)c2ccc(C)cc2)cc1`?
A: inhibition (INH) (Canis familiaris [11]): >70%; inhibition (INH) (Canis familiaris [12]): 45%; Activity (Canis familiaris [13]): 20%; Time (Canis familiaris [14]): >5 h; inhibition (INH) (Canis familiaris [15]): >70%; Time (Canis familiaris [16]): >5 h; Time (Canis familiaris [17]): >5 h; Activity (Canis familiaris [18]): 20%; Activity (Canis familiaris [19]): 5%; Time (Canis familiaris [20]): 2 h; Time (Canis familiaris [21]): 2 h; Time (Canis familiaris [22]): < 1 h

Q: With `COc1ccc(C(=O)Oc2ccc([C@@H](O)CNC(C)(C)C)cc2OC(=O)c2ccc(OC)cc2)cc1.Cl` as the molecule, how does the Time (Canis familiaris [23]) read?
A: <3 h

Q: And the “inhibition (INH)” value (Canis familiaris [24])?
A: 20%

Q: What about the Time (Canis familiaris [25]) of the same molecule?
A: 1 h

Q: What about the “inhibition (INH)” value (Canis familiaris [26]) of the same molecule?
A: 20%

Q: And the Time (Canis familiaris [27])?
A: < 2 h

Q: What about the Activity (Canis familiaris [28]) of the same molecule?
A: 20%
